Measurements: ChEMBL document CHEMBL1156675, “Synthesis and antituberculosis activity of new thiazolylhydrazone derivatives” (Eur J Med Chem, 2008)
Converted amounts (≈) assume the structure as drawn.

How the values were obtained:
[1] = system: NIH3T3; experiment: Cytotoxicity against mouse NIH3T3 cells after 24 hrs by MTT assay; assay type: cell-based; conditions: NIH3T3, 24 h
Summary of the method: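 NIH/3T3 cells grown in DMEM with 10% fetal calf serum, penicillin and streptomycin at 37 °C, 5% CO2. Plated at 5 × 10⁴ cells/ml, preincubated 24 h, then exposed to compounds (DMSO stocks diluted in medium, final DMSO <0.6%) for 24 h. MTT 0.5 mg/ml final, 4 h, 37 °C; formazan dissolved in DMSO, absorbance 540 nm. Triplicate wells; IC50 = concentration halving absorbance versus control.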

[2] = system: Mycobacterium tuberculosis; experiment: Antitubercular activity against Mycobacterium tuberculosis H37Rv ATCC 27294 at 6.25 ug/ml by microplate alamar blue assay; assay type: functional
Summary of the method: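 Single-concentration primary screen at 6.25 against H37Rv in BACTEC 12B medium by Microplate Alamar Blue Assay, with results read as percent inhibition on a BACTEC 460 radiometric system. Positive BACTEC culture (GI ≥500) or McFarland No. 1 suspension was inoculated into drug vials and incubated at 37 °C with daily reads. Once the control GI reached ≥30, the daily ΔGI of drug and control vials was compared.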

[3] = system: Mycobacterium tuberculosis; experiment: Antitubercular activity against Mycobacterium tuberculosis H37Rv ATCC 27294 by microplate alamar blue assay; assay type: functional

SMILES | IC50 [1] [µg/mL] | inhibition at 6.25 µg/mL [2] [%] | MIC [3] [µg/mL]
C/C(=N\Nc1nc(-c2ccc3c(c2)CCC3)cs1)c1ccc(Cl)cc1 | 120 (≈ 326 µM) | – | –
C/C(=N\Nc1nc(-c2ccc3c(c2)CCC3)cs1)c1ccc([N+](=O)[O-])cc1 | 90 (≈ 238 µM) | – | –
CO[C@H]1/C=C/O[C@@]2(C)Oc3c(C)c(O)c4c(O)c(c(/C=N/N5CCN(C)CC5)c(O)c4c3C2=O)NC(=O)/C(C)=C\C=C\[C@H](C)[C@H](O)[C@@H](C)[C@@H](O)[C@@H](C)[C@H](OC(C)=O)[C@@H]1C [RIFAMPIN] | – | 98 | 0.25 (≈ 0.304 µM)
C/C(=N\Nc1nc(-c2ccc3c(c2)CCC3)cs1)c1ccc(C)cc1 | 49 (≈ 141 µM) | – | –
C/C(=N\Nc1nc(-c2ccc3c(c2)CCC3)cs1)c1ccc(Cl)c(Cl)c1 | 110 (≈ 273 µM) | – | –
COc1ccc(/C(C)=N/Nc2nc(-c3ccc4c(c3)CCC4)cs2)cc1 | 180 (≈ 495 µM) | – | –
C/C(=N\Nc1nc(-c2ccc3c(c2)CCC3)cs1)c1ccccc1 | 200 (≈ 600 µM) | – | –
